Shown are actives, neighbours in structure and some others; about 2.6% of the full set was active somewhere.
SENP1 FRET inh – inhibitors of human SENP1 SUMO protease catalytic domain; AID 624204; recombinant SENP1 catalytic domain, CyPet-SUMO1-YPet FRET cleavage; Q9P0U3; 360,000 compounds, 0.21% hits; inhibition, % at 10 µM;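 active means inhibition at least 30% at 10 µM, raw YFP signal under a set limit, fluorescence ratio 0.5 to 1.5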;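 further: 0% = enzyme with DMSO and 100% = no enzyme wells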
Target sequence (Q9P0U3 419-644 limits assumed): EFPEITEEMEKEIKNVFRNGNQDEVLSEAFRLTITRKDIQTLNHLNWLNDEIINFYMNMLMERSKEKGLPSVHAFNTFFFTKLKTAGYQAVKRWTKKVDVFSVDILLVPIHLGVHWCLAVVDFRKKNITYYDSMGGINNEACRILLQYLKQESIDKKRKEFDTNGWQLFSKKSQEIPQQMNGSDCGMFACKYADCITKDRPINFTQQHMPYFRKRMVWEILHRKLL
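System: Recombinant human SENP1 catalytic domain, His6-tagged | Incubation: Enzyme reaction for 50 min at room temperature, dark | Medium: Tris pH 8 with BME, BSA, NP40 and catalase | Also added: 25 nM SUMO1 FRET substrate | Compound: 10 µM single point, 0.5% DMSO | Measured by: FRET fluorescence in CFP and YFP emission channels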
SENP8 block-1 – SENP8 (human) protease inhibition; Q96LD8; recombinant SENP8, Nedd8 substrate fluorescence; inhibition, % at 20 µM; 360,000 compounds, 0.64% hits; in the data active means inhibition mostly above about 40%, no sharp cut-off; inactive means mostly below about 27%
Target sequence (Q96LD8 whole entry, looked up): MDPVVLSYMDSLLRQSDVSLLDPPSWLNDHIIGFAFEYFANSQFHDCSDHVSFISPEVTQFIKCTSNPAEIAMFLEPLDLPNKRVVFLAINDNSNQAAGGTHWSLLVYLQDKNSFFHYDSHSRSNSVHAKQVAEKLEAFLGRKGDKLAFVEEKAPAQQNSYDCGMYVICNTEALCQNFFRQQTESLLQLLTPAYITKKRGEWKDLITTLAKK
SENP7 inh – blocks the human protease SENP7; recombinant SENP7, Z-RLRGG-aminoluciferin luminescence, 40 min; AID 434973; inhibition, % at 5 µM; 330,000 compounds, 1.5% hits; Q9BQF6;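 active means inhibition above about 50% at the single test dose, limit read from the data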;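 further: plate controls were DMSO with enzyme for no effect and no enzyme buffer wells for full effect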
SENP6 inh – blocks the human protease SENP6; Q9GZR1; Recombinant SENP6 catalytic domain, aminoluciferin luminescence; inhibition, % at 10 µM; 330,000 compounds, 1.8% hits; AID 2599;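 active means inhibition above about 50% at the single tested dose, limit read from the data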;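 further: plate controls were DMSO wells with enzyme for no effect and DMSO wells lacking enzyme for full effect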
SENP8 block-2 – inhibitors of human SENP8 protease; Q96LD8; purified SENP8, Z-RLRGG-aminoluciferin cleavage, luminescence; inhibition, % at 10 µM; 330,000 compounds, 1.2% hits; in the data active means inhibition above about 50%
Platelet DG rel – platelet dense granule release activity; 300,000 compounds, 0.22% hits; human platelet-rich plasma, SFLLRN dense granule ATP release, luminescence; inhibition, %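 (compounds screened at 7.5 µM in platelet-rich plasma)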;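 active means mean replicate score, as percent of positive control, at or above 50; inconclusive means mean below 50 but at least one replicate at or above 50; inactive means mean and every replicate below 50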
SENP8 confirm – human SENP8 inhibition, confirmed | shares compounds with SENP7 inh | Recombinant SENP8, Z-RLRGG-aminoluciferin luminescence, 60 min | inhibition, % at 12.5 µM | 6,200 compounds, 40% hits | AID 488912;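 active means mean inhibition across replicates above about 50%, limit read from the data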
SENP6 conf – confirmation of human SENP6 protease inhibitors; shares compounds with SENP7 inh; 6,200 compounds, 58% hits; recombinant SENP6, Z-RLRGG-aminoluciferin luminescence; inhibition, % at 12.5 µM; AID 488915
SENP7 confirm – confirmation of human SENP7 protease inhibitors; shares compounds with SENP7 inh; recombinant SENP7, Z-RLRGG-aminoluciferin luminescence, 40 min; inhibition, % at 12.5 µM; 6,200 compounds, 69% hits; AID 488917
Casp3 SENP sel – selectivity test for SENP inhibitors: human caspase-3 inhibition | shares compounds with SENP7 inh | purified caspase-3, Z-DEVD-aminoluciferin luminescence, 60 min | inhibition, % at 12.5 µM | 6,200 compounds, 60% hits;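 active means mean inhibition above about 50%, limit read from the data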;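 further: plate controls were enzyme with DMSO for no effect and wells without caspase-3 for full effect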
Target sequence (P42574 28-227 limits assumed): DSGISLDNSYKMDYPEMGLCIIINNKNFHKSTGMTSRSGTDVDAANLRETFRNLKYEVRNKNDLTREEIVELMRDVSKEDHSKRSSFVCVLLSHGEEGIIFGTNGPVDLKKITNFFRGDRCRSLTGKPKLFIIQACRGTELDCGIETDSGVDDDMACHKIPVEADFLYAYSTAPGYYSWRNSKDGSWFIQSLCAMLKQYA
SENP luc ctr – interferes with luciferase luminescence in SENP counter-screen. shares compounds with SENP7 inh. Pre-incubated SENP8/Z-RLRGG-aminoluciferin, luciferase luminescence interference. inhibition, % at 12.5 µM. 6,200 compounds, 39% hits;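 active means mean inhibition above about 50% when retested at one dose, limit read from the data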;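 further: plate controls were DMSO wells with completed reaction for no effect and substrate without enzyme for full effect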
Starred values were filed as active, the others as inactive; i = inactive; ? = inconclusive; . = no result shown.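 How the source made its calls, unless noted: active means mean inhibition above about 50% in the one-dose retest (limit read from the data); inactive means the rest.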

SMILES	SENP1 FRET inh	SENP8 block-1	SENP7 inh	SENP6 inh	SENP8 block-2	Platelet DG rel	SENP8 confirm	SENP6 conf	SENP7 confirm	Casp3 SENP sel	SENP luc ctr
O=C1CCC(=O)N1c1ccc(-c2nc3sc4c(c3c(=O)o2)CCC4)cc1	-21	-22	-15	-45	-20	-4	.	.	.	.	.
O=C1C(Cl)=C(Nc2ccccc2O)C(=O)N1c1ccccc1	8	19	27	52*	14	0	42	38	66*	60*	51*
CCCOc1ccc(C(=O)Nc2ccc3c(c2)OCCO3)cc1	0	9	76*	64*	73*	17	21	48	93*	74*	8
COc1cc(C(=O)OCC(=O)NC(=O)NC2CCCCC2)cc(Cl)c1OC	3	13	-7	-3	12	-3	.	.	.	.	.
Oc1cc2ccccc2cc1-c1n[nH]c(=S)o1	3	-275	75*	91*	94*	-4	98*	98*	101*	96*	96*
Cc1ccc(C2(c3ccc(C)cc3)CC2C(=O)NC(C)C)cc1 (stereo not drawn)	1	13	0	-23	-5	4	.	.	.	.	.
CCCn1c(N)c(N(CCOC)C(=O)CSc2ccccc2)c(=O)[nH]c1=O	0	-22	-2	-10	1	.	.	.	.	.	.
Cc1noc(C)c1S(=O)(=O)N1CCC(C(=O)NCCCN2CC(C)CC(C)C2)CC1 (stereo not drawn)	1	13	6	1	5	4	.	.	.	.	.
Cc1ccc(S(=O)(=O)N2[C@H](CC(=O)c3ccc(F)cc3)OC[C@@H]2C)cc1	2	9	.	.	.	.	.	.	.	.	.
CC1CCN(CCCNC(=O)c2coc3nc4ccccc4nc23)CC1	-65	-422	41	86*	64*	10	76*	70*	86*	88*	74*
COc1ccc(CN2CCC(n3nccc3NC(=O)C3CC3)CC2)c(Cl)c1OC	-1	10	4	8	-3	-1	.	.	.	.	.
COc1cc(C)c(C(=O)Oc2cc(C)c(C(=O)O)c(O)c2)c(O)c1	0	34	-3	56*	55*	-1	42	35	64*	22	59*
CCC(C)NC(=O)c1cc2cc3ccc(OC)cc3nc2s1 (stereo not drawn)	-1	-313	60*	-7	36	6	37	61*	87*	72*	37
COc1ccc(-c2cn3cc(C)ccc3n2)cc1F	1	-408	78*	77*	69*	5	11	74*	90*	80*	32
CN(c1ccccc1)S(=O)(=O)c1ccc(Cl)c(C(=O)NCC(c2ccco2)N2CCCC2)c1 (stereo not drawn)	-3	-5	1	-2	3	.	.	.	.	.	.
CCOC(=O)[C@]12CCCC=C1N(Cc1ccc(Cl)cc1Cl)C(=O)[C@H](CC(=O)NCCc1ccccc1OC)C2	-6	9	.	.	.	.	.	.	.	.	.
Cc1ccsc1C(=O)OCC(=O)Nc1sccc1C(N)=O	-7	-1	67*	38	48	5	56*	58*	79*	67*	24
O=C(NC1CCCC1)C(c1ccco1)N1CCC(O)(c2ccc(Cl)cc2)CC1 (stereo not drawn)	-1	8	.	.	.	.	.	.	.	.	.
O=C(COC(=O)c1cccs1)c1ccccc1	2	28	83*	90*	79*	14	78*	80*	96*	89*	84*
Fc1ccc(CSc2nc3ncccc3[nH]2)cc1	-1	9	48	33	6	2	.	.	.	.	.
COc1ccc(C(C)(C)C)cc1NC(=O)CNc1cccc2ccccc12	-21	-331	25	77*	48	1	12	10	9	4	2
FC(F)(F)c1cccc(-c2nc3nc(Cl)c(Cl)nc3[nH]2)c1	-56	-264	92*	95*	93*	6	97*	98*	102*	92*	87*
Cn1ccnc1SCC(=O)c1c[nH]c2ccccc12	-3	-9	50	58*	33	2	48	42	78*	78*	54*
COc1cccc(/C=C2/SC(=S)N(CCC(=O)N3CCOCC3)C2=O)c1	0	26	3	-7	5	1	.	.	.	.	.
O=S(=O)(Nc1ccc(-c2nc3cccnc3s2)cc1)c1ccc(Cl)s1	-74	-412	4	58*	34	9	36	34	54*	28	23
SMILES	SENP1 FRET inh	SENP8 block-1	SENP7 inh	SENP6 inh	SENP8 block-2	Platelet DG rel	SENP8 confirm	SENP6 conf	SENP7 confirm	Casp3 SENP sel	SENP luc ctr
O=S(=O)(NN=C1CCCCCC1)c1ccccc1	2	7	6	-7	7	-2	.	.	.	.	.
COc1ccc(-c2cc(=O)c3cc(C)ccc3[nH]2)cc1	-2	-134	15	32	19	-9	.	.	.	.	.
CCC(C)(C)c1ccc2c(c1)C(=O)c1ccccc1C2=O	1	14	77*	93*	79*	7	10	84*	86*	96*	80*
COc1ccc(/C=C/C(=O)NC(=S)N2CCOCC2)cc1	1	-2	70*	70*	46	8	62*	56*	83*	80*	67*
Cn1cccc1C(=O)NC(=O)COC(=O)C12CC3CC(CC(O)(C3)C1)C2	-4	-7	62*	54*	42	48	62*	58*	82*	84*	2
O=C(CCn1c(=O)c2cccn2c2cccnc21)N1CCN(c2cccc(Cl)c2)CC1	-7	-32	5	-5	-4	6	.	.	.	.	.
COCCNC(=O)C1(C)CCN(C(=O)c2oc3ccccc3c2C)C1 (stereo not drawn)	1	8	.	.	.	.	.	.	.	.	.
CC1=C(C(=O)N2CCCCCC2)CC(CC(=O)NC2CCCC2)C(=O)N1Cc1ccc(C(C)(C)C)cc1 (stereo not drawn)	1	15	.	.	.	.	.	.	.	.	.
CS(=O)(=O)c1ccc2nc(NC(=O)c3cc4ccccc4o3)sc2c1	-1	i	54*	83*	52*	6	17	14	41	34	6
CCCCOc1ccc(N2C(=O)C(C)CNC2=S)cc1 (stereo not drawn)	2	10	.	.	.	.	.	.	.	.	.
Cc1ccsc1C(=O)OCC(=O)Nc1nnc(-c2ccccc2)o1	2	-15	-10	-7	-5	-29	.	.	.	.	.
Cc1ccc(C2=NN(S(C)(=O)=O)C(c3cccs3)C2)cc1 (stereo not drawn)	0	22	52*	74*	54*	12	68*	64*	87*	75*	67*
O=C1c2ccccc2C(=O)C1c1ccc(Br)cc1	2	8	1	94*	93*	1	96*	94*	100*	89*	95*
